This is an account of results in ChEMBL document CHEMBL1124260, “Synthesis and antitumor activity of quaternary ellipticine glycosides, a series of novel and highly active antitumor agents” (1988).

Values joined by “and” are separate entries in the source; they are usually repeats but may differ in a detail not shown here. Equal entries are not always repeated.

Experiment [1] concerns Mus musculus. The experiment is described as follows: Effect on ip implanted sarcoma 180 by ip administration for 5 days at 80 mg/kg was measured as increase in mean life span. In kind it is functional. Conditions: Sarcoma-180, ip, 120 h, route intraperitoneal. In outline:
(§1)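 Saline-dissolved drug was dosed ip daily for 5 consecutive days starting 24 h later. Readout was ILS % (mean survival time of treated vs control) over an 80-day observation.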

Experiment [2] relates to Mus musculus. Put plainly: Number of survivors out of 6 ip implanted P388 leukemia mouse tested after 80 days at 10 mg/kg. In kind it is functional. As to conditions: route intraperitoneal. The procedure, abridged:
(§2)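 P388 leukemia, 10^6 ascitic cells implanted ip in female BDF1 mice. Drug in saline given ip for 5 consecutive days from 24 h after transplant. Groups of six per dose level. Survivors/total recorded at the 80-day end of observation; ILS % from treated/control mean survival time.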

Experiment [3] deals with Mus musculus. The experiment is described as follows: Effect on ip implanted sarcoma 180 by ip administration for 5 days at 40 mg/kg was measured as increase in mean life span. The format is functional. As to conditions: Sarcoma-180, ip, 120 h, route intraperitoneal. In outline:
as §1

In experiment [4] the test system is Mus musculus. The experiment is described as follows: Number of survivors out of 6 ip implanted sarcoma 180 leukemia mouse tested after 80 days at 80 mg/kg. The format is functional. Conditions: route intraperitoneal. In outline:
(§3)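 Drug dissolved and diluted in saline just before use, given ip for 5 consecutive days starting 24 h after implant. Six mice per dose. Survivors counted at 80 days; ILS % taken from mean survival time of treated vs control mice.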

The test system of experiment [5] is Mus musculus. The experiment is described as follows: Antitumor activity against ip implanted L1210 leukemia in mouse after ip administration of 1.25 mg/kg for 5 days expressed as increase in mean life span. The format is functional. As to conditions: 120 h, route intraperitoneal. In outline:
(§4)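 Drug was dissolved in 0.9% NaCl, diluted just before use and given ip once daily for 5 consecutive days, starting 24 h after transplant. ILS % = mean survival time of treated vs control mice, observed for 80 days.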

Experiment [6] relates to Mus musculus. Put plainly: Antitumor activity against ip implanted P388 leukemia in mouse after iv administration of 20 mg/kg for 5 days expressed as increase in mean life span. Conditions: 120 h.
The test system of experiment [7] is Mus musculus. Put plainly: Antitumor activity against ip implanted L1210 leukemia in mouse after ip administration of 40 mg/kg for 5 days expressed as increase in mean life span. As to conditions: 120 h, route intraperitoneal. In kind it is functional. The procedure, abridged: as §4
Experiment [8] has as its system Mus musculus. Put plainly: Effect on ip implanted EAC by ip administration for 5 days at 10 mg/kg was measured as increase in mean life span. The format is functional. As to conditions: 120 h, route intraperitoneal. The procedure, abridged: (§5)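 Drug in 0.9% NaCl was given ip for 5 consecutive days from 24 h after inoculation. ILS % came from treated vs control mean survival time, followed for 80 days.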

Experiment [9] relates to Mus musculus. The experiment is described as follows: Number of survivors out of 6 ip-ip implanted EAC leukemia mouse tested after 80 days at 20 mg/kg. In kind it is functional. The procedure, abridged:
as §3

For experiment [10], the system named is Mus musculus. Put plainly: Effect on ip implanted EAC by ip administration for 5 days at 80 mg/kg was measured as increase in mean life span. As to conditions: 120 h, route intraperitoneal. The format is functional. The procedure, abridged: as §5
Experiment [11] has as its system Mus musculus. Put plainly: Antitumor activity against iv implanted L1210 leukemia in mouse after ip administration of 10 mg/kg for 5 days expressed as increase in mean life span. The format is functional.
For experiment [12], the system named is Mus musculus. The experiment is described as follows: Number of survivors out of 6 ip implanted P388 leukemia mouse tested after 80 days at 20 mg/kg. In kind it is functional. As to conditions: route intraperitoneal. In outline:
as §2

For experiment [13], the system named is Mus musculus. The experiment is described as follows: Antitumor activity against ip implanted L1210 leukemia in mouse after ip administration of 30 mg/kg for 5 days expressed as increase in mean life span. In kind it is functional. Conditions: Mus musculus, L1210, ip, 120 h, route intraperitoneal. In outline:
as §4

Experiment [14] concerns Mus musculus. Put plainly: Number of survivors out of 6 ip implanted sarcoma 180 leukemia mouse tested after 80 days at 40 mg/kg. Conditions: route intraperitoneal. In kind it is functional. The procedure, abridged: as §3
In experiment [15] the test system is Mus musculus. The experiment is described as follows: Effect on ip implanted syngeneic B16 melanoma by ip administration of 20 mg/kg for 9 days measured as increase in mean life span. Conditions: 216 h.
The test system of experiment [16] is Mus musculus. The experiment is described as follows: Number of survivors out of 6 ip implanted P388 leukemia mouse tested after 80 days at 40 mg/kg. In kind it is functional. Conditions: route intraperitoneal. In outline: as §2
For experiment [17], the system named is Mus musculus. Put plainly: Antitumor activity against ip implanted L1210 leukemia in mouse after ip administration of 10 mg/kg for 5 days expressed as increase in mean life span. Conditions: Mus musculus, L1210, ip, 120 h, route intraperitoneal. The format is functional. The procedure, abridged: as §4
In experiment [18] the test system is Mus musculus. The experiment is described as follows: Number of survivors out of 6 ip-ip implanted EAC leukemia mouse tested after 80 days at 80 mg/kg. In kind it is functional. In outline:
as §3

Experiment [19] has as its system Mus musculus. Put plainly: Effect on ip implanted EAC by ip administration for 5 days at 40 mg/kg was measured as increase in mean life span. The format is functional. Conditions: 120 h, route intraperitoneal. In outline:
as §5

In experiment [20] the test system is Mus musculus. The experiment is described as follows: Antitumor activity against ip implanted P388 leukemia in mouse after iv administration of 10 mg/kg for 5 days expressed as increase in mean life span. As to conditions: 120 h.
The test system of experiment [21] is Mus musculus. The experiment is described as follows: Inhibition of sc implanted syngeneic colon 38 carcinoma by ip administration at 50 mg/kg was on 1, 3, 5, 7, 9 days measured as inhibition ratio. The format is functional. As to conditions: route subcutaneous. The procedure, abridged: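 Tumor homogenate (70 mg) implanted into the axillary region of female BDF1 mice. Drug dissolved in 0.9% NaCl and diluted with saline just before use, then given ip on days 1, 3, 5, 7 and 9. Tumor length and width were measured by caliper on day 20 after inoculation and converted to estimated weight. Result reported as treated vs control tumor weight, T/C %.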

`Cc1c2cc[n+]([C@@H]3OC[C@H](O)[C@H](O)[C@H]3O)cc2c(C)c2c1[nH]c1ccc(O)cc12.[Br-]`: the ILS at 80 mg/kg is above 353% in experiment [1] and above 492% in experiment [10]. The Cures in [2] was found to be 1; in [12], 3; in experiment [16], 6; in experiment [18] it was 5. The figures for the increase in life span (ILS) at 40 mg/kg in experiment [3], in experiment [7] and in experiment [19] were above 339%, above 713% and above 518%, respectively. Besides, the “Cures@ 80 mg/kg” value in experiment [4] is 2. Also, the increase in life span (ILS) at 1.25 mg/kg in [5] amounted to 37%. Besides, the increase in lifespan (ILS) at 20 mg/kg in experiment [6] is above 394%; in [15] it was 60%. Also, the results for the increase in lifespan (ILS) at 10 mg/kg in experiment [8], in experiment [17] and in experiment [20] were above 297%, 113% and 83%, respectively. The “Cures@ 20mg/kg” value in experiment [9] turned out to be 1. The ILS in experiment [11] was 82% and >214%. The increase in life span (ILS) at 30 mg/kg in experiment [13] is above 860%. Also, the “Cures@ 40mg/kg” value in experiment [14] is given as 2. Besides, the “T/C @ 50mg/kg” value in [21] is 4%.
